Measurements published in ChEMBL document CHEMBL1155235 (Eur J Med Chem, 2009).
Activity calls are given as the source filed them. No cut-off for these calls is given here.

Columns and labels:
[1] = biological target: T1, Fatty-acid amide hydrolase 1 (Rattus norvegicus) (UniProt P97612); experiment: Inhibition of FAAH in rat brain homogenates assessed as membrane bound [3H]anandamide level at 1 uM relative to control; assay type: tissue-based; parameters: scale not given: the % may be the effect or the level left
T1 sequence (whole entry): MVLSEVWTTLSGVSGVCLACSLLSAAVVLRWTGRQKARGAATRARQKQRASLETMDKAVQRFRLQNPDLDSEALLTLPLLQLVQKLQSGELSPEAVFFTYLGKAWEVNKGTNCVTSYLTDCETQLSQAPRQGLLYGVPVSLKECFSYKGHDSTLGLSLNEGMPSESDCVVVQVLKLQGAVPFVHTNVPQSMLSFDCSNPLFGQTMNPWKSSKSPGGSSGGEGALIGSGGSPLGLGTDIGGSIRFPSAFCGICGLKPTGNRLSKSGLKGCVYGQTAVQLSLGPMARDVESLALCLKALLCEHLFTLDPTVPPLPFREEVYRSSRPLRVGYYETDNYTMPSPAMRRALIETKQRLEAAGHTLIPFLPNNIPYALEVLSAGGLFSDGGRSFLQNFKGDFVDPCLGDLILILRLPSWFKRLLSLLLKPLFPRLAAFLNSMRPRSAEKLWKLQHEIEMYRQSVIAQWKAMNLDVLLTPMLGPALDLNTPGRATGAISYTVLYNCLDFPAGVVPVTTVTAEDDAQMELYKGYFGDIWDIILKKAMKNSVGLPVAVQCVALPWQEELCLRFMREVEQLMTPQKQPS
In short: (§1)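 Brain membrane FAAH. Tissue was homogenized in 50 mM Tris pH 8 with 0.32 M sucrose, spun at 1000g for 5 min, and the supernatant spun at 45,000g for 30 min. The pellet was solubilized in Tris at 0–4 °C, protein measured by Bradford, and samples stored at −70 °C. Substrate was arachidonyl-[1-3H]-ethanolamide, and [3H]ethanolamine was counted in the aqueous phase after chloroform extraction. Conditions were linear in time and protein; activity is given as % of control at 10^-6 and 10^-7 M.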

[2] = biological target: T1, Fatty-acid amide hydrolase 1 (Rattus norvegicus); experiment: Inhibition of FAAH in rat brain homogenates assessed as membrane bound [3H]anandamide level at 0.1 uM relative to control; assay type: tissue-based; parameters: scale not given: the % may be the effect or the level left; in short: as §1
Cannabinoid receptor 1 [3] = biological target: T2, Cannabinoid receptor 1 (Rattus norvegicus, UniProt P20272); experiment: Displacement of [3H]SR141716A from CB1 receptor in rat cerebellar membrane after 90 mins by scintillation counting; assay type: cell membranes, Cerebellum
In short: (§2)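 Compounds were dissolved in DMSO, then diluted in 20 mM HEPES pH 7.4 with 1 mM MgCl2 and 0.5% fatty-acid-free BSA. Incubation was 30 °C for 90 min, stopped with ice-cold buffer and filtered on GF/C. Ki was derived by Cheng–Prusoff using fixed, independently measured Kd.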

[4] = biological target: Cannabinoid receptor 1 (Mus musculus) (UniProt P47746); experiment: Agonist activity at CB1 receptor in CD1 mouse vas deferens assessed as inhibition of electrically-evoked contraction at 0.01 to 1 nM after 15 mins; assay type: functional, tissue-based
In short: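 Vasa deferentia from male CD-1 mice (25–30 g) cycled through 5 min stimulation (15 pulses per min, 70 V, 15 Hz, 2 ms) and 10 min rest, with isometric force recorded. Doses were added stepwise at 15 min intervals, and Krebs was replaced before each dose. Inhibition was read 15 min after each dose against the last pre-agonist contraction (100%). One curve was built per tissue.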

Cannabinoid receptor 1 [5] = biological target: T2, Cannabinoid receptor 1; experiment: Displacement of [3H]WIN-55212-2 from CB1 receptor in rat cerebellar membrane after 90 mins by scintillation counting; assay type: cell membranes, Cerebellum
In short: as §2, with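 “Cerebellar membranes incubated in triplicate with radioligand ([3H]SR141716A 0.4 nM; [3H]WIN-55212-2 1 nM) and compound at 10^-5 to 10^-12 M final. Compounds” for “Compounds”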

[6] = biological target: T3, Cannabinoid receptor 2 (Rattus norvegicus) (UniProt Q9QZN9); experiment: Displacement of [3H]WIN-55212-2 from CB2 receptor in rat cerebellar membrane at 0.001 nM after 90 mins by scintillation counting; assay type: cell membranes; settings: Cerebellum
T3 sequence (whole entry): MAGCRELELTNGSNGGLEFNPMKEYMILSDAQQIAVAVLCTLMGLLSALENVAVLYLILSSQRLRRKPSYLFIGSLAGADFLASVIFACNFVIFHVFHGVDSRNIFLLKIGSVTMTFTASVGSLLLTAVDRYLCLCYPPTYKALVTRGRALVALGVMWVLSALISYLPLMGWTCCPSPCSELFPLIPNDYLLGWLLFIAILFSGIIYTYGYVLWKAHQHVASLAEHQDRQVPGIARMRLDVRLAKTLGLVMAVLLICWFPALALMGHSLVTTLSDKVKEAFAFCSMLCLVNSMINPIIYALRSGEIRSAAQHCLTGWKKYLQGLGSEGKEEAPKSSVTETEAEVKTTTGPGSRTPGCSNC

[7] = biological target: T3, Cannabinoid receptor 2 (Rattus norvegicus); experiment: Displacement of [3H]WIN-55212-2 from CB2 receptor in rat cerebellar membrane at 10 uM after 90 mins by scintillation counting; assay type: cell membranes; settings: Cerebellum

Chain of Cannabinoid receptor 1 (Mus musculus) (P47746 whole entry): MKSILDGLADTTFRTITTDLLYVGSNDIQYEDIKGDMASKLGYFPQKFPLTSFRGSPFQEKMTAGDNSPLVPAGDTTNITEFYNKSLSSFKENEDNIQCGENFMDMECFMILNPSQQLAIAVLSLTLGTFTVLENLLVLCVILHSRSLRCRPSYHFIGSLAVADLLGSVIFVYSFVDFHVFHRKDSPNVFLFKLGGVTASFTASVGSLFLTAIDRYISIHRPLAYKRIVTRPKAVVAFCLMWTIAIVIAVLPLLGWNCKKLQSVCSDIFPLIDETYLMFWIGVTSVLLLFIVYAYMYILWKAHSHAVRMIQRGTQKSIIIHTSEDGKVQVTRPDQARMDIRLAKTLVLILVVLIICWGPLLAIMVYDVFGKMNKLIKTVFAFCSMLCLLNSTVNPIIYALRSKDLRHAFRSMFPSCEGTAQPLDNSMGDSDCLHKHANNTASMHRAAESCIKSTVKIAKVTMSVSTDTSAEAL
T2 sequence (P20272 whole entry): as the sequence (P47746 whole entry) above, with D95E counted along it

Activity [1] [%]	Activity [2] [%]	Ki (Cannabinoid receptor 1 [3]) [µM]	inhibition [4]	Ki (Cannabinoid receptor 1 [5]) [µM]	Activity [6]	Activity [7]	Compound
103	114						CCCCCCCCCCCCCCCCNS(N)(=O)=O
109	109						CCCCCCCCCCCCCCNS(N)(=O)=O
		6.41	inactive				CCCCC/C=C\C/C=C\CCCCCCCCNS(N)(=O)=O
110	109	9.1	inactive	> 10	inactive	inactive	CCCCCCCCCCCCCCCCCCNS(=O)(=O)NCCC
102	100	1.89	inactive				CCCCCCCC/C=C\CCCCCCCCNS(N)(=O)=O
			inactive				NS(=O)(=O)NC1C2CC3CC(C2)CC1C3 (configuration not stated)
92.6	90.4	8.58	inactive	4.23	inactive	inactive	CCCNS(=O)(=O)NC12CC3CC(CC(C3)C1)C2
99.3	108						CCCCCCCCCCCCNS(N)(=O)=O
			inactive				CC(NS(N)(=O)=O)C12CC3CC(CC(C3)C1)C2 (configuration not stated)
99.4	106	> 10	inactive				CCCCCCCCCCCCCCCCCCNS(N)(=O)=O
		6.67	inactive	> 10	inactive	inactive	CCCNS(=O)(=O)NC1C2CC3CC(C2)CC1C3 (configuration not stated)

Compound	Activity [1] [%]	Activity [2] [%]	Ki (Cannabinoid receptor 1 [3]) [µM]	inhibition [4]	Ki (Cannabinoid receptor 1 [5]) [µM]	Activity [6]	Activity [7]
CCCCC/C=C\C/C=C\C/C=C\C/C=C\CCCCNS(N)(=O)=O			4.01	inactive			
CCCCC/C=C\C/C=C\CCCCCCCCNS(=O)(=O)NCCC			7.19	inactive			
CCCCC/C=C\C/C=C\C/C=C\C/C=C\CCCCNS(=O)(=O)NCCC			2.34	inactive			
CCCCCCCC/C=C\CCCCCCCCNS(=O)(=O)NCCC	96.5	101	> 10	inactive			
CCCNS(=O)(=O)NC(C)C12CC3CC(CC(C3)C1)C2 (configuration not stated)			> 10	inactive	> 100	inactive	inactive
